Measured values published in the EternaBench riboswitch data.

System: MS2 coat protein
Experiment: apparent Kd, MS2 coat protein; higher = weaker binding; RNA-MaP array
Outline: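 Apparent Kd was taken as the median of binding curves fitted cluster by cluster. The designed RNAs were made by transcription of sequenced DNA templates on an Illumina sequencing chip and exposed to fluorescently labeled MS2 coat protein (1.5 nM to 3 μM) at room temperature, with or without input ligand, for 0.8–1.5 h at the lowest and 10–20 min at the highest concentrations. Any design measured on fewer than 10 clusters was left out.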

[1] = designed as: OFF switch for tryptophan, no ligand
[2] = ligand present: tryptophan, designed as: OFF switch for tryptophan
[3] = designed as: ON switch for flavin mononucleotide, no ligand
[4] = ligand present: flavin mononucleotide, designed as: ON switch for flavin mononucleotide
[5] = designed as: OFF switch for flavin mononucleotide, no ligand
[6] = ligand present: flavin mononucleotide, designed as: OFF switch for flavin mononucleotide
[7] = designed as: ON switch for tryptophan, no ligand
[8] = ligand present: tryptophan, designed as: ON switch for tryptophan
[9] = designed as: OFF switch for theophylline, no ligand
[10] = ligand present: theophylline, designed as: OFF switch for theophylline
[11] = designed as: ON switch for theophylline, no ligand
[12] = ligand present: theophylline, designed as: ON switch for theophylline

Row | Sequence | apparent Kd [5] [nM] | apparent Kd [6] [nM] | also measured
1 | AUCAUCAGUUCGGCCGCCACUGUUUGGCACAGUUGUAUCGUACAUGAGGAUCACCCAUGUCACCACAGGACCGGGAACGCCGUCG | – | – | apparent Kd [1]: 16.1 nM; apparent Kd [2]: 17.3 nM
2 | AUCGCGACCCAGAAGGGAAGUCGGUGAAGCGGUUCAGGAUAUGGGCAGAGGACAUGAGGAUCACCCAUGUGCAUGUAUUCGGCA | – | – | apparent Kd [3]: 17.2 nM; apparent Kd [4]: 13.7 nM
3 | AUGAUAUGGGACAUGAGGAUCACCCAUGUCGGCUUUGUCACGCAGGAUAUUGCGACUCAAAUCGUCAAGAAGGGCGGAGACUCC | 21.5 | 19.6 | –
4 | AUGUAGUGCGAGAAGGACUCCCUCUUACACAUGAGGAUCACCCAUGUGCCCUCAAGCUAGACCGAGUAGGAUAUCGACCGCGCC | 60 | 43.6 | –
5 | AUGUGAGGACAUGAGGAUCACCCAUGUCGGGAACCUCUCGCAGAGGAUAUUCGAGAAGCAACGUUGAAGAAGGCUGGCGAAACC | 18.1 | 13.7 | –
6 | AUUAACAUGAGGAUCACCCAUGUUCUCACACGAGGACCGGUACGGCCGCCACUCGGUUUGGUAUUGGUCACUAGGCAGUUAGGAG | – | – | apparent Kd [7]: 15.9 nM; apparent Kd [8]: 17.6 nM
7 | AUUACAGACUACGGCGAUACAUGAGGAUCACCCAUGUCGAGUUAGGAUAUGCAACAAUACGGCCUGCAGAAGGAACCAAGAGGG | 35.1 | 32.3 | –
8 | AUUAGGCGGCAGAAGGCCCAUACCCGGACAUGAGGAUCACCCAUGUACUCGUUUCGCCAUAUCAGGGAGGAUAUGCCAACAACU | 17.5 | 15.8 | –
9 | AUUAUGCAGUGAGAGGAUAUCAUCGAUAAGACAUGAGGAUCACCCAUGUGUGUCAGGGUUACACAUGAGAAGGCUCACCAAACUUU | – | – | apparent Kd [3]: 7.28 nM; apparent Kd [4]: 7.49 nM
10 | AUUCCACAUGAGGAUCACCCAUGUUCUGCUCUGCAUGGAAACAGAAGGAUUCGCGUCAGGUCGAAAUAGGAUAUGUUGUCAAAG | 33.6 | 28.5 | –
11 | AUUCGCCGAGGAUAUAAGUCGUUUGACAUGAGGAUCACCCAUGUUGUCAGUGGAAAUCGUUUAGAAGGCGGCCUCC | 18.9 | 13.4 | –
12 | CAACGGUUAGAGAAGGCAUAGUAAAGAAUUCAAUGAGGAUAUCUAAAGAAAUGUAUAGGUCUUUUACAUGAGGAUCACCCAUGU | 17.6 | 9.47 | –
13 | CACAUGUCAGGAUAUAGCGAUACAGUUCGACCACUUACUGCCUAGAAGGGACAUGAGGAUCACCCAUGUAAAAG | 26.1 | 61.2 | –
14 | CACGCCAUAGGAUAUACAUGAGGAUCACCCAUGUGGUGGUAGCAGCCAUAACGGUACAGUAGAAGGAUGUGCGA | 274 | 171 | –
15 | CACGCGGAGUUAGGAUAUAACGAUUGUCAGCCGUUAGAAGGAACCCAUCGCAAAUCUACGUCUAACAUGAGGAUCACCCAUGUU | – | – | apparent Kd [3]: 6.85 nM; apparent Kd [4]: 5.7 nM
16 | CAGAGUUCCUAAGGAUAUUGCUGGUCCGCAGUUCAAGAAGGUAGGUAUAAAAUGCUUAAACAUGAGGAUCACCCAUGUCAAGCC | – | – | apparent Kd [3]: 6.75 nM; apparent Kd [4]: 6.08 nM
17 | CAUCCAACACAAGGAUAUUGGACGUUUUUCAGCGCACAUGAGGAUCACCCAUGUACAAGGGAGUACAAGAAGGUGUUUUGGAUC | – | – | apparent Kd [3]: 27.1 nM; apparent Kd [4]: 9.49 nM
18 | CAUCCACCUGAAGCCUCCCAAUUCCUCGAUACCAGAGGAUUAAGACUCCCUUGGCAGCGAGCUACAUGAGGAUCACCCAUGUGCC | – | – | apparent Kd [9]: 19.1 nM; apparent Kd [10]: 23.9 nM
19 | CAUCGGGCGGUAAAUGGCGGGUACGGUGAUACCAGUUUUUGAUUUAACCCUUGGCAGCACUAUACAUGAGGAUCACCCAUGUAAU | – | – | apparent Kd [9]: 17.9 nM; apparent Kd [10]: 30 nM
20 | CAUGCUAACAUGAGGAUCACCCAUGUUCCGGCGUAAACUGCACAGGAUAUCGAGAAUUUACAAGCCGAGAAGGGUGCGUAGCAU | – | – | apparent Kd [3]: 195 nM; apparent Kd [4]: 71.7 nM
21 | CAUGGAUAAGGAUAUACAUGAGGAUCACCCAUGUAUAGAAGGAUACAAAGAUAAGAAUGUAGAAGGUAUUGGUU | 9.75 | 8.44 | –
22 | CAUUUACAUGAGGAUCACCCAUGUUAGUAAUGCUGAGGAUAUGGUCCACGCUCCUAUUUACCAGAAGGCAGUCUUG | – | – | apparent Kd [3]: 19.2 nM; apparent Kd [4]: 13.8 nM
23 | CCAAUGCAAGGAUAUACAAAAGACUCACUAAAUAGAACAAAACAUGAGGAUCACCCAUGUAGAAGGUGCUGAAC | 12.3 | 13.6 | –
24 | CCAGCUAAAGGAUAUACUGCCGGUGUUAUGUAAUAAUUGCAACAUGAGGAUCACCCAUGUAGAAGGUAAGUGAA | 11 | 9.45 | –
25 | CCGACCCAAGGAUAUACAUGAGGAUCACCCAUGUAUAAAAUAUACCAAGGUAAAAUAUGUAGAAGGAGGAUAUG | 6.54 | 6.17 | –
26 | CCGAUGAUGAUAGGAUAUCUAGGAGUUAAGACGCCGUCUACAUGAGGAUCACCCAUGUUUCGAUUAGAGAAGGAUCGGGAUUCG | – | – | apparent Kd [3]: 13.1 nM; apparent Kd [4]: 7.13 nM
27 | CCUCAGCAAUUGGAUACCAGUACAUCGUAAGACAUGAGGAUCACCCAUGUGGGCUUGACAUACCCUUGGCAGCCAUCCUUGAUCC | – | – | apparent Kd [11]: 234 nM; apparent Kd [12]: 252 nM

Row | Sequence | apparent Kd [5] [nM] | apparent Kd [6] [nM] | also measured
28 | CCUGGGACAUGAGGAUCACCCAUGUGUGUUAUCGGUGCGUGAGAGGAUAUACACAGCGUCCGUUAGUAGAAGGCUCAUGAUGUA | 88.3 | 52.5 | –
29 | CCUUGUGUGAAGGAUAUAGGUUUAUGUUUCUGUCUAGAAGGUCACACAUGAGGAUCACCCAUGUAUAUCCUAGA | 18.3 | 51.6 | –
30 | CGACAUUAGUAGAAGGAGGAGUAGCGAUAGAGCCUAGGAUAUACGAACAAAUACAUGAGGAUCACCCAUGUUGACGAUCCAUCA | 49 | 45.8 | –
31 | CGAUCCUUGCAGAAGGACUAAAACCAAAUACCAGUAGGAUAUGCAACAUGAGGAUCACCCAUGUGACGAAGGAUGCGGGAAAUA | 8.82 | 8.69 | –
32 | CGCUAAGAGCGGCACCUCCACAUGAGGAUCACCCAUGUUUGAAGAAGGCCAAUUUACGUAAGACUGGAGGAUAUUCAGGAGAGU | – | – | apparent Kd [3]: 10.1 nM; apparent Kd [4]: 5.9 nM
33 | CGGGAACGAUAUGAUACCAGCCUGCGAAAGAAUGCUUAGUACAUGAGGAUCACCCAUGUAGGCCCUUGGCAGCAUCGACUCAAGU | – | – | apparent Kd [9]: 14.8 nM; apparent Kd [10]: 19.7 nM
34 | CGGGCACAUGAGGAUCACCCAUGUAAGGAUAUGAACAGUUUUCACAGAGUUUCACUAUUCAGAAGGUACGUUUC | 24.2 | 20.8 | –
35 | CGUAUAGCAGGAUAUUGCAGCCGGCACAUGAGGAUCACCCAUGUCGAUGGUCCGCCAUAGCAAGAAGGGCUAGUAG | 85.7 | 57.1 | –
36 | CGUCCACAUGAGGAUCACCCAUGUACACGCGAUCAAGGAUAUCGCGAUAACACAAUAGUGCGAGAAGGUGAUGUAC | – | – | apparent Kd [3]: 148 nM; apparent Kd [4]: 79.6 nM
37 | CGUGGGUGUGAGCCACAUGAGGAUCACCCAUGUCACAACGUGAGAAGGAACAGGCCCUGUGUCGGUUAGGAUAUCAAACCCUUA | 142 | 27.3 | –
38 | CGUUAAGAAUCGGCCGCCACUCCAUACGUGUGAAUCGCGGAUCGACAUGAGGAUCACCCAUGUCGGAGGACCGGGAUCCUCUUUC | – | – | apparent Kd [7]: 35 nM; apparent Kd [8]: 23.3 nM
39 | CUAGGCGUGCAGAAGGCGGAAAUAUUUCGUGGCCGAGGAUAUGCUGAUAUAUCGCAAGUGACAUGAGGAUCACCCAUGUGUCUA | – | – | apparent Kd [3]: 16.6 nM; apparent Kd [4]: 14.2 nM
40 | CUAGUGUGAGGAUAUGAGUCAACCUUUUAGUUCUAAGGAGAUCAGAAGGCACAUGAGGAUCACCCAUGUCAGAA | 33.4 | 84 | –
41 | CUCAAGUAAGGAUAUAUUCACGCUCGUAAUUAGUGUCGCGCAUAGAAGGUACAUGAGGAUCACCCAUGUCAUGU | – | 18.4 | –
42 | CUGAAGUAAGGAUAUAUAUACCAUAGACCAUUAAAGACAUUAUAGAAGGUACAUGAGGAUCACCCAUGUGGGAA | 29.9 | 26.4 | –
43 | CUGUACAUGAGGAUCACCCAUGUUAGACCAGCUUAAAAUAUAAGAAGGUUGAGGGCUUGACCAACAAAGGAUAUUAUGUGACCA | – | – | apparent Kd [3]: 27.7 nM; apparent Kd [4]: 18.1 nM
44 | CUGUUACAUGAGGAUCACCCAUGUGAGCGGUUGCUAGGAUAUCGCCAUUGGUGGUUCGGACGAGAAGGAGCUAAAA | – | – | apparent Kd [3]: 150 nM; apparent Kd [4]: 67.2 nM
45 | CUUACACAUGAGGAUCACCCAUGUCAUGAUACCAGCCAAUACACUGGCCCUUGGCAGCAUCUCAGCCUCAGCUACAUUGACUGAC | – | – | apparent Kd [11]: 19.9 nM; apparent Kd [12]: 27.1 nM
46 | CUUACUCGUCUAGGAUAUCGAAUGCCAACAUGAGGAUCACCCAUGUGUGGGUUGAUCGUCUAGGCCGAGAAGGAGACUGCAAUC | 8.88 | 18.1 | –
47 | CUUGUGCUGACGGCCGCCACUUUAUGGGAGUCCUGUUCUGAUUGAUACAUGAGGAUCACCCAUGUAAGGACCGGGUCGUACCAUA | – | – | apparent Kd [1]: 18 nM; apparent Kd [2]: 22.3 nM
48 | GAAAACGAUCCCAAUACAUGAGGAUCACCCAUGUGGUGCAGUCAGGAUAUCACUACACCAAAACUUGAGAAGGGACACAUCGCC | 347 | 318 | –
49 | GAAUGUUGGAAGAAGGCACGCCCUGCAUGGCGGUGAGGAUAUUCCGUACUUGGAGUGGAAACAUGAGGAUCACCCAUGUAAGUA | 36.8 | 37 | –
50 | GAAUUUCGGAAGAAGGGACUCGAUCAGUUCAGGUCAGGAUAUUCACAUGAGGAUCACCCAUGUCCAUCAGCAUGACGUUUCCAC | 10.9 | 14.7 | –
51 | GACAACCACAUGAGGAUCACCCAUGUUUACAUACACAAGGGAAGAAGGGAACCUAAAGGAUCAAAUCAGGAUAUUCGUAUUGUA | – | – | apparent Kd [3]: 27 nM; apparent Kd [4]: 19.5 nM
52 | GACAGGAAAGGAUAUACAAAAUAGAUCAAACGCACACAAAGACAUGAGGAUCACCCAUGUAGAAGGUACUGACA | 11.3 | 9.76 | –
53 | GACAUGAGGAUCACCCAUGUAUGUGGGACUGCGCAUUGAUACUAGGAUAUCUGCCCAGACGUGUGAGAGAAGGAGUACGGUAAA | – | – | apparent Kd [3]: 74.7 nM; apparent Kd [4]: 56 nM
54 | GAGCGACUAUGAGAUUGGACAUGAGGAUCACCCAUGUGAGACAGAAGGGCCUUGGCGCCCGUGAGGCAGGAUAUGUACCAAGCA | – | – | apparent Kd [3]: 27.4 nM; apparent Kd [4]: 19.6 nM
